{
  "source": "ChEMBL document CHEMBL1126785",
  "about": "“Peptidomimetic HIV protease inhibitors: phosphate prodrugs with improved biological activities” (J Med Chem, 1993)",
  "key": {"[1]": {"molecular_target": "Human immunodeficiency virus type 1 protease (Human immunodeficiency virus 1, UniProt Q72874)", "test": "Tested for inhibitory activity against HIV-1 protease", "in_short": "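Recombinant HIV-1 protease hydrolysing 2.5 mM synthetic octapeptide substrate H-Val-Ser-Gln-Asn-Tyr-Pro-Ile-Val-OH, with or without inhibitor. Run at 30 °C in 100 mM sodium acetate pH 5.5 with 10% glycerol, 5% ethylene glycol and 0.1% Nonidet P-40. Stopped after 30 min with 1% trifluoroacetic acid; hydrolysis quantified by HPLC.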"}, "[2]": {"test_system": "Human immunodeficiency virus 1", "test": "(§1) Tested for the inhibition of p24 production in HIV-1 IIIB infected human peripheral blood mononuclear cells (PBMC)", "type": "functional", "in_short": "(§2)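 Human PBMC (5×10^4 cells) were infected with HIV-1 IIIB at MOI 0.003 for 90 min. They were then kept in triplicate wells with continuous compound present for 7 days; compounds came from 10 mM DMSO stocks. Supernatant p24 was measured by ELISA. IC50 and IC90 were taken from linear regression on the linear part of the dose-response curve.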"}, "[3]": {"test_system": "Human immunodeficiency virus 1", "test": "as §1", "type": "functional, organism-based", "in_short": "as §2"}},
  "note": "pIC50, pKi: −log10 of the molar value.",
  "data": [
    {"compound": "CC[C@H](C)[C@H](NC(=O)[C@H](C(C)C)[C@@H](O)[C@H](O)[C@H](CC1CCCCC1)NC(=O)[C@H](Cc1c[nH]cn1)NC(=O)COc1cccc2ccccc12)C(=O)NCc1ccccn1", "values": [
      {"measurement": "pKi", "setting": "[1]", "value": "> 9.00"},
      {"measurement": "IC90", "setting": "[2]", "value": 0.223, "unit": "µM"},
      {"measurement": "pIC50", "setting": "[3]", "value": 7.30}
    ]}
  ]
}
